Experimental data pooled from the literature.
Protocols differ between the studies behind these lines.

| SMILES | test | test system | conditions | quantity | result |
| --- | --- | --- | --- | --- | --- |
| COCC(=O)N1CCC[C@H](C(=O)NCc2nc(-c3ccc(C)nc3)cs2)C1 | metabolic stability | human, liver microsomes | 0.5 µM | microsomal CLint | 5.1 µL/min/mg |
| COc1ccc2c(c1)CN(C(=O)CCN1CCC(Cc3ccccc3)CC1)CC[S@@+]2[O-] | – | male human, plasma | intravenous, 0.01 mg/kg, healthy volunteers | clearance | 235 mL/min |
| COCC(=O)N1CCC[C@H](C(=O)NCc2nc(-c3ccc(C#N)cc3)cs2)C1 | metabolic stability | human, liver microsomes | 0.5 µM | microsomal CLint | 10 µL/min/mg |
| CC1(C)NC(=O)N(c2ccc(F)c(S(C)(=O)=O)c2)C1=O | HPLC | – | pH 7.4 | chromatographic logD | 1.2 |
| CC(C)(N)COCC(=O)N1CCC[C@H](C(=O)NCc2nc(-c3ccc(C(F)(F)F)cc3)cs2)C1 | metabolic stability | human, liver microsomes | 0.5 µM | scaled CLint | < 4 mL/min/kg |
| Cc1cc(S(=O)(=O)NC2CC(N3CCN(CC4CCN(c5ccc(NC6CCC(=O)NC6=O)cc5C)CC4)CC3)C2)ccc1Nc1ncc(C(F)(F)F)c(N2CCC[C@](C)(O)C2)n1 (stereo partly shown) | metabolic stability | rat, liver microsomes | 1 µM | scaled CLint | < 21 mL/min/kg |
| CC1(C)NC(=O)N(c2cc(C(F)(F)F)c(F)cc2C#N)C1=O | HPLC | – | pH 7.4 | chromatographic logD | 2.8 |
| CCOCC(=O)N1CC[C@@H](C)[C@H](C(=O)NCc2nc(-c3ccc(C)nc3)cs2)C1 (racemic) | metabolic stability | human, liver microsomes | 0.5 µM | microsomal CLint | 6.9 µL/min/mg |
| O=c1c2c([nH]c3cc(OC(F)(F)F)ccc13)CCCC2 | metabolic stability | human, liver microsomes | 1 µM, pH 7.4 | microsomal CLint | 173 µL/min/mg |
| C[C@H]1CN(c2ccc(C3CCC(=O)NC3=O)cc2F)CCN1CC12CCC(NS(=O)(=O)c3ccc(Nc4ncc(C(F)(F)F)c(N5CCC[C@](C)(O)C5)n4)c(F)c3)(CC1)CO2 (stereo partly shown) | metabolic stability | human, liver microsomes | 1 µM | scaled CLint | 22 mL/min/kg |
| OC[C@H]1O[C@@H](c2cc(Cc3ccc(C4CC4)cc3)c(Cl)c3c2CCO3)[C@H](O)[C@@H](O)[C@@H]1O | – | human, plasma | oral, 0.3 mg, single dose, fasted | CL/F | 9410 mL/h |
| Cc1ccc(-c2csc(CNC(=O)[C@H]3CCCN(C(=O)[C@H]4CCC(C)(C)O4)[C@H]3C)n2)cn1 | metabolic stability | male Sprague-Dawley rat, liver microsomes | 0.5 µM | microsomal CLint | 197 µL/min/mg |
| C[C@]1(O)CCCN(c2nc(Nc3ccc(S(=O)(=O)N[C@H]4CC[C@H](CN5CCN(c6ccc(C7CCC(=O)NC7=O)c(F)c6)CC5)CC4)cc3F)ncc2C(F)(F)F)C1 (stereo partly shown) | metabolic stability | rat, liver microsomes | 1 µM | scaled CLint | < 21 mL/min/kg |
| c1ccc(Oc2ccc(Nc3c4c(nc5ccccc35)CCC4)cc2)cc1 | HPLC | – | pH 7.4 | chromatographic logD | > 5.3 |
| Clc1ccc(Nc2ncnc3ccc(-c4cccc(N5CCOCC5)c4)cc23)cc1Cl | shake flask | aqueous buffer | pH 7.4 | logD | > 4.2 |
| CC1(C)NC(=O)N(c2ccc(F)c(F)c2)C1=O | HPLC | – | pH 7.4 | chromatographic logD | 1.8 |
| c1coc(Nc2ncnc3ccc(-c4cncc(N5CCOCC5)n4)cc23)n1 | shake flask | aqueous buffer | pH 7.4 | logD | 3.5 |
| CCS(=O)(=O)N1CCC2(CC1)NC(=O)N(c1ccc(F)c(C(F)(F)F)c1)C2=O | HPLC | – | pH 7.4 | chromatographic logD | 3.1 |
| O=c1c2ccc(Oc3ccc(OC(F)(F)F)cc3)cc2[nH]c2cc(F)c(Cl)cc12 | metabolic stability | human, liver microsomes | 1 µM, pH 7.4 | microsomal CLint | 2.59 µL/min/mg |
